Screens as filed in PubChem.
GSIS activator – GLuc luminescence reporter in INS-1E cells, primary screen for activators of glucose-dependent secretion of insulin; INS-1E GLuc reporter insulin secretion, 2-3 h; activation, % at 16.6 µM; 370,000 tested, 0.61% active; AID 743287, 2014;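 active = lowest replicate activation of at least 40%, so every replicate reaches that level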
S100A4 inh HTS – inhibitors of S100A4-myosin IIA peptide binding, primary screen, biochemical, fluorescence polarization, TAMRA-MyoIIA peptide; Protein S100-A4 (Homo sapiens), P26447; inhibition, % at 10.7 µM; 360,000 tested, 0.14% active;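 active = mean inhibition of at least 70% across replicates, with every replicate also reaching that level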
Target sequence (P26447 whole entry, looked up): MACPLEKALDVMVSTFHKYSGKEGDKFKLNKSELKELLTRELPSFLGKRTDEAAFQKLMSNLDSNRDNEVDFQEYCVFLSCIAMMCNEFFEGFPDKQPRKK
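assay system = human S100A4 monomer with TAMRA-labelled myosin IIA peptide | also added = labelled myosin peptide probe, 5 nM | incubation = 5 min between mix addition and reading | control set = DMSO and TFP controls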
PDI turbidity – inhibitors of human PDI, primary screen, biochemical, turbidity, single point, plate reader | Protein disulfide-isomerase (Homo sapiens), P07237 | PDI insulin aggregation turbidity, A650, 90 min | inhibition, % at 10 µM | 350,000 tested, 0.052% active | AID 588391, 2011;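 active = mean inhibition across replicates of 30% or more, whatever share of single replicates reach that level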
SIRT5 inh – SIRT5 desuccinylase inhibitors, primary screen, biochemical, fluorescence imaging, single point, set 5; NAD-dependent protein deacylase sirtuin-5, mitochondrial (Homo sapiens), Q9NXA8; Purified SirT5, succinyl-peptide AMC, trypsin-coupled fluorescence; inhibition, % at 15 µM; 330,000 tested, 1.1% active; AID 652115, 2013; in the data active = inhibition above about 15%
Target sequence (Q9NXA8 whole entry, looked up): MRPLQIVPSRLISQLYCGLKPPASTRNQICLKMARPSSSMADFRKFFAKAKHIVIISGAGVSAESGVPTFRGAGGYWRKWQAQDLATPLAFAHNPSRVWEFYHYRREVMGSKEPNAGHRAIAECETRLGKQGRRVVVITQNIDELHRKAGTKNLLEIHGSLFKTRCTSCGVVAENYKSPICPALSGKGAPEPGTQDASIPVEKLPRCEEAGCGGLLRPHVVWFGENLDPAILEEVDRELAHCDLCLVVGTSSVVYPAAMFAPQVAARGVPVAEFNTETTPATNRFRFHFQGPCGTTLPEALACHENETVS
ERp5 inh – inhibitors of ERp5-driven insulin aggregation, primary screen, biochemical, turbidity, absorbance 650 nm, single point. inhibition, % at 9.99 µM. AID 651711, 2012. 350,000 tested, 0.05% active. 90 min. Protein disulfide-isomerase A6 (Homo sapiens), Q15084;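 active = mean replicate inhibition above about 25%, with every replicate also reaching it, limit read from the data, passing the limit was not always enough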
Each line names hits and unclear results; the compound was inactive in the other large screens; ! = not active in a repeat. An excerpt weighted towards active compounds, which were near 1.5% of everything screened.

COc1cccc(-c2nnn(CC(=O)O)n2)c1	GSIS activator 76 (no result: S100A4 inh HTS, SIRT5 inh, ERp5 inh)
CSC1=NSC2=NC(=O)/C(=C/c3coc4ccc(O)cc4c3=O)C(=N)N12	SIRT5 inh 21
COc1cc2c(cc1OC)/C(=C/C(=O)OCc1ccccc1)OC2	none (no result: PDI turbidity)
CCCc1cc(NCCN(C)C)n2c(nc3ccccc32)c1C#N	none
C[C@H](CO)N1C[C@H](C)[C@@H](CN(C)C(=O)Nc2cc(F)ccc2F)Oc2cc(/C=C/c3ccccc3)ccc2S1(=O)=O	SIRT5 inh 21 (no result: PDI turbidity)
Cc1cc(C)cc(NC(=O)COC(=O)CCCC2=NS(=O)(=O)c3ccccc3N2)c1	none
C[C@@H]1CN([C@@H](C)CO)S(=O)(=O)c2ccc(/C=C/c3ccccc3)cc2O[C@@H]1CN(C)C(=O)Nc1ccc(F)cc1	SIRT5 inh 17 (no result: PDI turbidity)
C[C@H]1CCCCO[C@H](CN(C)S(=O)(=O)c2ccccc2)[C@@H](C)CN([C@@H](C)CO)C(=O)c2cc(NC(=O)CCC(F)(F)F)ccc2O1	none (no result: PDI turbidity)
CCNC(=O)[C@@H]1[C@@H](CO)[C@@H]2Cn3c(ccc(-c4ccccc4)c3=O)[C@@H]2N1Cc1ccccn1	none (no result: PDI turbidity)
C[C@@H]1CCCCO[C@@H](CN(C)C(=O)NC2CCCCC2)[C@H](C)CN([C@@H](C)CO)C(=O)c2cc(NC(=O)CCC(F)(F)F)ccc2O1	none (no result: PDI turbidity)
Cc1ccc(S(=O)(=O)Nc2ccc3c(c2)C(=O)N([C@H](C)CO)C[C@@H](C)[C@@H](CN(C)Cc2ccc(Cl)c(Cl)c2)OCCCC[C@H](C)O3)cc1	none (no result: PDI turbidity)
COc1cc(C#Cc2c(C=O)n(C)c3ccccc23)cc(OC)c1	SIRT5 inh 32
O=C(NCc1ccccc1F)C1CCC(=O)N(Cc2ccc(Cl)cc2)C1 (stereo not drawn)	none
CO[C@@H]1CN(C)C(=O)c2ccc(NC(C)=O)cc2OC[C@H](C)N(CC2CC2)C[C@H]1C	none (no result: PDI turbidity)
CN(C)c1ccc(C(=O)c2ccccc2C(=O)O)cc1[N+](=O)[O-]	SIRT5 inh 28
COc1ccc(NC(=O)N(C)C[C@@H]2Oc3ncc(C#CCN(C)C)cc3C(=O)N([C@@H](C)CO)C[C@@H]2C)cc1	none (no result: PDI turbidity)
Cc1sc(NC(=O)CCl)c(C(=O)c2ccccc2)c1C	PDI turbidity 72 (no result: GSIS activator, S100A4 inh HTS, SIRT5 inh, ERp5 inh)
CC1CCC(C(C)C)C(OC(=O)C[n+]2cc(-c3ccc(Cl)cc3)n3c2CCCCC3)C1 (stereo not drawn)	GSIS activator 111
CO[C@@H](CN(C)C(=O)c1ccc2c(c1)OCO2)[C@@H](C)CN([C@@H](C)CO)S(=O)(=O)c1ccccc1	none (no result: PDI turbidity)
CCOc1cccc(CN2CCCC(N3CCN(c4cccc(Cl)c4)CC3)C2)c1O (stereo not drawn)	SIRT5 inh 69.2
COCC(=O)Nc1ccc2c(c1)C(=O)N(C)C[C@@H](OC)[C@H](C)CN(Cc1ccccn1)[C@H](C)CO2	SIRT5 inh 23 (no result: PDI turbidity)
O=C1NC[C@H](Cc2ccc(O)cc2)N(CC2CCCCC2)C1=O	PDI turbidity 34
COc1ccc2c3c(cccc13)C(=O)CC2	S100A4 inh HTS 166.1
COc1ccc2c3c(n(C)c2c1)[C@H](CO)N(C(=O)c1cccnc1)CC31CN(C(=O)c2cccnc2)C1	none (no result: PDI turbidity)
COc1cccc(-c2ccc3c(c2)O[C@H](CN(C)C(=O)c2ccccc2F)[C@H](C)CN([C@H](C)CO)S3(=O)=O)c1	SIRT5 inh 37!
COc1ccccc1NC(=O)N1CC[C@@H]2[C@@H](CO)N(C)c3ccc(-c4ccc(F)cc4)cc3[C@@H]21	none (no result: PDI turbidity)
Cc1ccc(S(=O)(=O)NC(=O)c2ccc(Br)o2)cc1	SIRT5 inh 35
Cc1ccc(C)c(S(=O)(=O)N2CCN(C(=O)CCc3nc4ccccc4c(=O)[nH]3)CC2)c1	none
CCc1ccc(-c2cc(C(=O)N/N=C/c3ccco3)[nH]n2)cc1	none
COc1ccc(-n2nc(C(=O)NCC(=O)NCCCN3CCCCCC3)c3ccccc3c2=O)cc1Cl	none
COc1ccccc1OCC(=O)N1CCCCCC1	none (no result: GSIS activator)
CO[C@H]1CN(C)C(=O)c2ccc(NS(=O)(=O)c3ccccc3F)cc2OC[C@@H](C)NC[C@@H]1C	none (no result: PDI turbidity)
CS(=O)(=O)Nc1ccc2c(c1)[C@H]1C[C@H](CC(=O)NCc3ccccn3)O[C@@H](CO)[C@H]1O2	none (no result: PDI turbidity)
C[C@H](CO)N1C[C@H](C)[C@H](CN(C)Cc2ccncc2)Oc2ccc(NC(=O)CCCCCC(=O)Nc3ccccc3N)cc2C1=O	none (no result: PDI turbidity, SIRT5 inh)
CC1Cc2ccccc2N1C(=S)NC(=O)c1cccc(Br)c1 (stereo not drawn)	GSIS activator 51 (no result: S100A4 inh HTS, SIRT5 inh, ERp5 inh)
COCC(=O)Nc1ccc2c(c1)C(=O)N(C)[C@H]1CC[C@H](CC(=O)Nc3cn(C)nc3C)O[C@@H]1CO2	none (no result: S100A4 inh HTS, PDI turbidity, SIRT5 inh, ERp5 inh)
Cc1ccc(S(=O)(=O)N(C)C[C@H]2OCCCC[C@H](C)Oc3ccc(NS(=O)(=O)c4ccc(F)cc4)cc3C(=O)N([C@H](C)CO)C[C@H]2C)cc1	SIRT5 inh 25 (no result: PDI turbidity)
O=C(COC(=O)CC1CC2CCC1C2)Nc1ccc(F)cc1 (stereo not drawn)	SIRT5 inh 112
COc1ccc(NC(=O)N(C)C[C@@H]2OCCCC[C@@H](C)Oc3ccc(NC(=O)Nc4ccc(C(F)(F)F)cc4)cc3C(=O)N([C@@H](C)CO)C[C@@H]2C)cc1	SIRT5 inh 16 (no result: PDI turbidity)
O=C(CSc1ncnc2scc(-c3ccccc3)c12)Nc1ccc(C(=O)O)cc1	GSIS activator 147
C[C@H](O)C#Cc1cnc2c(c1)C(=O)N([C@@H](C)CO)C[C@@H](C)[C@H](CN(C)Cc1ccccn1)O2	none (no result: PDI turbidity)
CCn1c(SCC(=O)Nc2ccc(OC)cc2)nc2nc3c(cc2c1=O)CCCC3	SIRT5 inh 16 (no result: GSIS activator)
C[C@@H]1CN([C@@H](C)CO)C(=O)c2cc(NC(=O)CCCCCC(=O)Nc3ccccc3N)ccc2O[C@H]1CN(C)Cc1ccccc1	SIRT5 inh 21 (no result: PDI turbidity)
Cc1c(C(=O)OCC(=O)Nc2ccc(S(N)(=O)=O)cc2)oc2c1ccc1ccccc12	none
CC(C)NC(=O)N(C)C[C@H]1Oc2ncc(C#CCC3CCCC3)cc2C(=O)N([C@@H](C)CO)C[C@H]1C	none (no result: PDI turbidity)
COc1cccc(NC(=O)N(C)C[C@H]2Oc3cc(C#CC4(O)CCCC4)ccc3S(=O)(=O)N([C@H](C)CO)C[C@H]2C)c1	S100A4 inh HTS 95 (no result: PDI turbidity)
CC(C)C#Cc1cnc2c(c1)C(=O)N([C@H](C)CO)C[C@@H](C)[C@H](CN(C)S(=O)(=O)c1cn(C)cn1)O2	none (no result: PDI turbidity)
C[C@@H]1CN([C@@H](C)CO)C(=O)c2cccc(NC(=O)c3ccc(-c4nccs4)cc3)c2O[C@@H]1CN(C)Cc1ccc(C(=O)O)cc1	none (no result: PDI turbidity)
C/C=C/c1ccc2c(c1)O[C@@H](CN(C)Cc1ccccc1)[C@@H](C)CN([C@@H](C)CO)S2(=O)=O	none (no result: PDI turbidity)
